Experimental data gathered from unrelated publications.
Protocols differ between the studies behind these lines.

| SMILES | sample | concentration | time | pH | Papp |
| --- | --- | --- | --- | --- | --- |
| NC(=O)[C@@H]1CC(F)(F)CN1C(=O)c1ccc(N2CC(F)(F)C2)c(OCC2CC2)n1 | PAMPA | – | – | – | 5.23 ×10⁻⁶ cm/s |
| CN1CCN(C(c2ccc(Cl)cc2)c2ccc(Cl)cc2)CC1 | PAMPA | – | – | – | 1020 ×10⁻⁶ cm/s |
| O=C1NC(=O)C(c2ccccc2)(c2ccccc2)N1 | PAMPA | 200 µM | 5 h | pH 7.4 | 6.1 ×10⁻⁶ cm/s |
| CC(C)[C@H]1C(=O)N[C@@H](CCCN=C(N)N)C(=O)NCC(=O)N[C@@H](CC(=O)O)C(=O)N[C@H](Cc2ccccc2)C(=O)N1C | Caco-2 | – | – | – | ~0.1 ×10⁻⁶ cm/s |
| COCCOCCOc1c(OC)cc2cc(C(=O)N3C[C@@H](CCl)c4c3cc(O)c3[nH]c(C(=O)OC)cc43)[nH]c2c1OC | PAMPA | 1 µM | 5 h | pH 7.4 | 3.6 ×10⁻⁶ cm/s |
| CC[C@@H](C)[C@@H]1NC(=O)[C@@H](CC(C)C)NC(=O)CN(C)C(=O)[C@H]([C@H](C)CC)NC(=O)[C@@H](CC(C)C)NC(=O)CN(C)C1=O | PAMPA | – | – | – | 38 ×10⁻⁶ cm/s |
| O=C1[O][Pt]2([NH][C@@H]3CCCC[C@H]3[NH]2)[O]C1=O (relative stereo) | PAMPA | – | – | pH 6.8 | 0.448 ×10⁻⁶ cm/s |
| O=c1cc(-c2ccccc2)oc2c(O)c(O)ccc12 | PAMPA-BBB | 1 µM | 18 h | – | 6.32 ×10⁻⁶ cm/s |
| O=S(=O)(Nc1ccc2c(c1)B(O)OC2)c1ccc(Cl)cc1 | PAMPA | 200 µM | 5 h | pH 7.4 | 1.7 ×10⁻⁶ cm/s |
| COc1ccc(C[C@@H]2NC(=O)[C@@H](CC(C)C)NC(=O)CNC(=O)[C@H](CC(C)C)NC(=O)[C@@H](CC(C)C)NC(=O)[C@H]3CCCN3C2=O)cc1 | PAMPA | 10 µM | 7 h | – | 9.1 ×10⁻⁶ cm/s |
| N#Cc1ccc(COc2cccc(C(=O)Nc3ccc4c(c3)B(O)OC4)c2)cc1 | PAMPA | 200 µM | 5 h | pH 7.4 | 0.076 ×10⁻⁶ cm/s |
| COc1ccc(C[C@@H]2NC(=O)[C@@H](CC(C)C)NC(=O)[C@H](CCSC)NC(=O)[C@H](CC(C)C)NC(=O)[C@@H](CC(C)C)NC(=O)[C@H]3CCCN3C2=O)cc1 | PAMPA | 10 µM | 7 h | – | 13 ×10⁻⁶ cm/s |
| O=C(Nc1ccc2c(c1)B(O)OC2)c1cccc(OCc2ccccc2)c1 | PAMPA | 200 µM | 5 h | pH 7.4 | 0.14 ×10⁻⁶ cm/s |
| CNC(=O)[C@@H](NC(=O)c1cc(OCC2(C)COC2)c(C2CC2)cn1)C(C)(C)C | PAMPA | – | – | – | 5.17 ×10⁻⁶ cm/s |
| CC[C@@H](C)[C@@H]1NC(=O)[C@@H](Cc2ccc(OC)cc2)NC(=O)CN(C)C(=O)[C@H]([C@H](C)CC)NC(=O)[C@@H](Cc2ccc(OC)cc2)NC(=O)CN(C)C1=O | PAMPA | – | – | – | 29 ×10⁻⁶ cm/s |
